PMI act satM6P: PMI (human) activation, high substrate; activation factor at 20 µM; coupled PMI enzyme assay, resazurin fluorescence, 20 min; stronger effect = higher value; 1 = untreated enzyme, 0 = substrate-free blank; P34949; 190,000 tested, 0.34% active;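 active = activation factor of 2 or more at 20 µM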
Target sequence (P34949 whole entry, looked up): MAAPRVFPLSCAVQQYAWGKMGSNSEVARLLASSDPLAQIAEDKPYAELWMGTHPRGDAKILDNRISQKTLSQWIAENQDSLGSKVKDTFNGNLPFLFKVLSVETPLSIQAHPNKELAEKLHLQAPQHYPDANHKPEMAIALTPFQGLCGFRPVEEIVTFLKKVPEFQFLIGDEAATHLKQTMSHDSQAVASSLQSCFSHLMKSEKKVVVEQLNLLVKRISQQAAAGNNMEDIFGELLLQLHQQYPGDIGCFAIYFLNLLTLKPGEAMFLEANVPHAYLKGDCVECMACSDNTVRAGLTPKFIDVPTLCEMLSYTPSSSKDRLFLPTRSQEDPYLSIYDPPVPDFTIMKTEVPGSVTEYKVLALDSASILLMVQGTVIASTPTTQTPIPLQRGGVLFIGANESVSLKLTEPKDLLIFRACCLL
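assay system = human phosphomannose isomerase with PGI, G6PDH, diaphorase coupling enzymes | quantity = 15 ng/mL PMI | incubation = enzyme reaction with compound 20 min at room temperature | medium = HEPES pH 7.4 buffer with MgCl2 and Tween-20 | compound dosing = one concentration, 20 µM, in 1% DMSO | measured by = Diaphorase-driven resazurin-to-resorufin fluorescence, excitation 544, emission 590 nm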
Lmaj promast: inhibitors of Leishmania major promastigote growth; inhibition, % at 10 µM; Leishmania major promastigotes, resazurin fluorescence viability; 200,000 tested, 9% active; AID 1063; in the data active = inhibition above about 50%;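 note: promastigotes grown with compound for 44 hours at 28 °C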
bCat KO growth: beta-catenin-lacking colon tumor cell growth suppression; HCT116 beta-catenin knockout viability, CellTiter-Glo, 60 h; stronger effect = lower value; viability, % at 10 µM; 140,000 tested, 1.5% active;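 active = viability at or under a set limit, the compound median less 4 SD, cut at about 6% in these data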;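 note: 0% = Hyamine 1622 control at 20 µM and 100% = untreated cell control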
PMI act: increases human mannose-6-phosphate isomerase activity; activation factor at 20 µM; purified human PMI, coupled resazurin fluorescence, 20 min; stronger effect = higher value; 1 = vehicle control, 0 substrate-free wells; 190,000 tested, 0.005% active;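 active = activation factor of 2 or more at 20 µM, relative to plate controls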
HCT116 PTEN-null: PTEN-deleted cell growth suppression. 140,000 tested, 1.2% active. HCT116 PTEN-null viability, CellTiter-Glo, 60 h; stronger effect = lower value. viability, % at 10 µM;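 active = viability at or below a set limit, 4 SD under the median of all tested compounds, cut at about 3.7% in these data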;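 note: PTEN knockout HCT116 line with beta catenin targeted HCT116 as companion control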
* marks the source's active call; other numbers are inactive results; nt = no result given. Rows were chosen to be rich in hits. Some 9.6% of all compounds tested hit in one or more screens of this group.

SMILES	PMI act satM6P	Lmaj promast	bCat KO growth	PMI act	HCT116 PTEN-null
CC1(C(=O)NC2CCCCCC2)CCC(=O)N1Cc1ccc2c(c1)OCO2 (stereo not drawn)	1	0	92	1	100
Cc1cccc(NC(=O)C(NS(=O)(=O)c2ccc3c(c2)CCC(=O)N3)c2ccccc2)n1 (stereo not drawn)	0.9	-2	98	0.9	93
COc1ccc(NC(=O)COC(=O)c2ccc([N+](=O)[O-])o2)cc1Cl	0.9	-13	nt	1.1	nt
CN(CC(=O)N1CCCc2c1c(=O)oc1ccc(O)cc21)Cc1ccccc1	1	-6	100	0.9	91
CCCCOc1ccc(C(=O)N2CCCCCC2)cc1	0.8	1	97	0.8	97
O=C(NC(=S)NCC1CCCO1)c1ccccc1[N+](=O)[O-] (stereo not drawn)	1.1	-9	nt	1.1	nt
Cc1ccnc(NC(=O)Cc2ccc([N+](=O)[O-])cc2)c1	0.9	-6	nt	1	nt
CS(=O)(=O)N(CC(=O)N1CCN(Cc2ccc3c(c2)OCO3)CC1)Cc1ccc(Cl)cc1	1	98*	17	0.9	47
Cc1cc(Br)cc(C)c1OCCCCN(C)C	0.9	100*	57	0.9	59
O=C(CSc1nc2[nH]ncc2c(=O)n1-c1ccc(Cl)c(Cl)c1)NCc1ccccc1Cl	0.9	77*	nt	0.9	nt
NC(=O)c1ccc(N=Cc2ccc([N+](=O)[O-])s2)cc1	0.9	100*	1.6*	1	1.3*
CCSc1nnc(NC(=O)CSc2nnc(-c3c[nH]c4ccccc34)n2CC)s1	0.8	-6	91	0.8	98
COc1ccc(S(=O)(=O)Nc2ccc(S(=O)(=O)Nc3nc(C)cc(C)n3)cc2)cc1OC	1	-9	93	0.9	87
COc1ccc(C(NC(=O)C(C)C)c2c(O)ccc3ccccc23)cc1 (stereo not drawn)	nt	96*	nt	nt	nt
COc1ccc(OC)c(NC(=O)c2ccccc2NS(=O)(=O)c2cccc3cccnc23)c1	1	22	82	0.9	79
CC1=C(C(=O)OCc2ccccc2)C(c2cccnc2)c2c(n(C)c(=O)n(C)c2=O)N1 (stereo not drawn)	0.9	75*	94	0.9	106
COCCn1c(=NC(=O)/C=C/c2ccccc2)sc2cc(NC(C)=O)ccc21	0.9	28	89	0.8	89
O=C(CN(C(=O)CSc1nc2ccccc2o1)c1ccccc1F)NC1CCCCC1	1	65*	84	0.9	83
CCc1cc2c(=O)[nH]c(-c3ccccn3)nc2s1	0.8	99*	2.5*	1.1	2.3*
CC(NC(=O)Cc1ccccc1)c1nc2ccccc2[nH]1 (stereo not drawn)	1.1	-5	92	1.1	87
Cc1ccc(/C=N/n2c(C)nc3ccccc3c2=O)o1	1	-10	nt	1.1	nt
COCCN1CCCC(CNCc2cn(C)nc2-c2ccc(Oc3ccccc3)cc2)C1 (stereo not drawn)	0.9	95*	nt	0.7	nt
CCOC(=O)C1(CC2CCCCO2)CCN(Cc2cc3ccccc3[nH]2)CC1 (stereo not drawn)	nt	67*	nt	nt	nt
Cn1cc(C(=O)N/N=C/C=C/c2ccccc2)ccc1=O	0.8	36	93	0.8	95
CC(=O)c1cccc(NS(C)(=O)=O)c1	1	-8	nt	1	nt
SMILES	PMI act satM6P	Lmaj promast	bCat KO growth	PMI act	HCT116 PTEN-null
COc1ccc(C2C=C(c3ccc(F)cc3)NC(=S)N2)cc1OC (stereo not drawn)	0.8	7	nt	0.9	nt
CCN(CC)P(=O)(Nc1ccc(C)cc1Br)c1ccc(N(C)C)cc1NC(=O)c1ccco1 (stereo not drawn)	0.5	65*	nt	0.7	nt
Cc1cc(Nc2cccc([N+](=O)[O-])c2)n2c(nc3ccccc32)c1C#N	0.9	15	3.4*	0.9	4
O=C(NNc1c2ccccc2nc2ccccc12)c1cccc(O)c1	1	90*	45	0.9	45
CC(c1nnc(SCC(=O)N2CC(=O)Nc3ccccc32)n1Cc1ccccc1)N(C)C (stereo not drawn)	1	-4	101	1	107
CC(C)N1CCc2c(sc(NC(=O)c3ccc(S(=O)(=O)N4CCc5ccccc54)cc3)c2C(N)=O)C1	1	100*	nt	1	nt
O=c1[nH]c(CSc2nnc3ccccn23)nc2cc(C(F)(F)F)ccc12	1.1	-8	nt	1.1	nt
Cc1ccc(NC(=O)CN2C(=O)S/C(=C\C(=O)Nc3ccc(Cl)cc3)C2=O)cc1	0.9	63*	97	1	91
C=CCn1c(=NC(=O)c2ccco2)sc2cc(C(=O)OC)ccc21	1	0	82	0.8	77
Cc1ccc2nc(-c3sc4nc(C)cc(C)c4c3N)[nH]c2c1	1	-2	78	0.9	83
O=C(NNc1ccccc1[N+](=O)[O-])Nc1ccccc1	1.1	0	96	1	103
O=C(NCc1ccc(Cl)cc1)C(=O)NCC(c1cccnc1)N1CCN(c2ccc(F)cc2)CC1 (stereo not drawn)	1	94*	nt	0.9	nt
CC(C)c1ccc(/C=N/NC(=O)c2nnn(-c3nonc3N)c2CSC2=NCCS2)cc1	0.9	97*	46	1	34
COC(=O)CCN(C(=O)c1cccc(OC(C)=O)c1)c1ccccn1	1.1	3	98	1.1	102
CCN1CCCC1CNC(=O)c1cc2c(-c3ccc(Cl)cc3)nn(C)c2s1 (stereo not drawn)	0.9	100*	3.2*	0.9	6
CCOc1ccc2nc(N3CCC(C(=O)N4CCN(C(=O)c5ccco5)CC4)CC3)sc2c1	0.9	3	80	0.9	81
Cc1cccc2sc(NC(=O)C3c4ccccc4Oc4ccccc43)nc12	0.8	81*	61	0.8	45
Fc1ccc(COc2ccc3ccccc3c2CNc2nn[nH]n2)cc1	0.9	0	nt	1	nt
Cc1cc(Oc2nc3c(C)cccn3c(=O)c2/C=C(\C#N)S(=O)(=O)c2ccc(Cl)cc2)ccc1Cl	1	80*	3.9*	0.9	1.4*
CC(=Nc1ccccc1)Nc1ccccc1	1	-2	107	1	97
COc1ccc(OC)c(NC(=O)C2CCN(S(=O)(=O)c3c(C)noc3C)CC2)c1	1	36	84	1	94
CC(=O)c1cccc(NC(=S)NC(=O)c2cccc(C)c2)c1	0.9	51*	98	0.9	104
COC(=O)C1=C(C)N=C2SC(C#N)=C(N)N2C1c1cc(OC)c(OC)c(OC)c1 (stereo not drawn)	1.1	0	94	1	92

Screening results from PubChem.
